Imax, Activity and IC50 data for 28 molecules are collected here from ChEMBL document CHEMBL2375238, “Synthesis and biological evaluation of oleanolic acid derivatives as PTP1B inhibitors” (Eur J Med Chem, 2013).

In assay [1] the target is T1, Tyrosine-protein phosphatase non-receptor type 1 (Homo sapiens) (UniProt P18031).
T1 sequence (whole entry): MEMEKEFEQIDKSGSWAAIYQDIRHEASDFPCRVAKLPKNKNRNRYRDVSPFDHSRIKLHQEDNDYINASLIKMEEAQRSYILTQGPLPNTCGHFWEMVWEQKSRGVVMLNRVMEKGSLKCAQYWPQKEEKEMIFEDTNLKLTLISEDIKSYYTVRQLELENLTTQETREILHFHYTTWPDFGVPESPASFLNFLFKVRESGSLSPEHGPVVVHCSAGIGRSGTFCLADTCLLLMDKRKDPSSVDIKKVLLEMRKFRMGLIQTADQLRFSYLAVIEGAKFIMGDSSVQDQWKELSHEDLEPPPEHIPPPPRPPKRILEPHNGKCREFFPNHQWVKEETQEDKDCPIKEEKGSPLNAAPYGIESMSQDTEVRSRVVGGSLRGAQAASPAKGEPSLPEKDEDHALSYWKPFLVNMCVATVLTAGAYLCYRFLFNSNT
As to the kind of experiment: Inhibition of PTP1B (unknown origin) expressed in Escherichia coli expression system using p-nitrophenyl phosphate as substrate assessed as release of p-nitrophenol at 10 ug/mL incubated for 10 mins prior to substrate addition measured after 30 mins relative to control. In short, it runs like this:
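Native PTP1B was expressed in E. coli, purified, and diluted in 25 mM HEPES, 50 mM NaCl, 2.5 mM EDTA, 0.1% BSA, pH 7.2. Compounds were dissolved in DMSO and preincubated with enzyme in buffer A (50 mM HEPES, 2.5 mM EDTA, pH 7.0) for 10 min at 37 °C. pNPP was then added for 30 min at 37 °C.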

In another assay the test system is 3T3-L1. As to the kind of experiment: Insulin sensitizing activity in mouse 3T3L1 cells assessed as increase in glucose uptake at 10 ug/mL after 50 hrs […] relative to control. Format: functional. In a few lines:
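3T3-L1 cells were grown in high-glucose DMEM with 10% FBS and, at 90% confluence, differentiated with insulin, dexamethasone and IBMX. After 4 days they were replated, grown 2 days, then made insulin-resistant with low insulin and high dexamethasone for 4 days. Compounds were given in high-glucose medium for 50 h. Supernatant glucose was measured by kit at OD 490 nm, against normal and insulin-resistant controls, in duplicate or triplicate.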

The target in assay [2] is T2, Tyrosine-protein phosphatase non-receptor type 1 (Homo sapiens, UniProt P18031).
T2 sequence (P18031 whole entry): T1 sequence (whole entry)
Briefly: Inhibition of PTP1B (unknown origin) expressed in Escherichia coli expression system using p-nitrophenyl phosphate as substrate assessed as release of p-nitrophenol incubated for 10 mins prior to substrate addition measured after 30 mins. In short, it runs like this:
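Native PTP1B purified from E. coli, diluted in 25 mM HEPES, 50 mM NaCl, 2.5 mM EDTA, 0.1% BSA, pH 7.2; inhibitors in DMSO. Enzyme and inhibitor preincubated at 37 °C in 50 mM HEPES, 2.5 mM EDTA, pH 7.0. pNPP then added; stopped after 30 min with 2 M Na2CO3; A405 read. Inhibition from OD against blank and no-inhibitor controls; means of three experiments.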

The target of assay [3] is Tyrosine-protein phosphatase non-receptor type 1 (Homo sapiens) (UniProt P18031). As to conditions: 100 ug/mL.

As to `CC(=O)N[C@H]1[C@H]([C@H](O)[C@H](O)CO)O[C@@](O[C@H]2CC[C@]3(C)[C@H]4CC=C5[C@@H]6CC(C)(C)CC[C@]6(C(=O)NCCCCCC(=O)O)CC[C@@]5(C)[C@]4(C)CC[C@H]3C2(C)C)(C(=O)O)C[C@@H]1O`, the Imax in assay [1] was determined as 46%. The Activity in the assay on 3T3-L1 is -16.69%.

For the molecule `CN(CCOc1ccc(CC2SC(=O)NC2=O)cc1)c1ccccn1` (stereo not given) [ROSIGLITAZONE], in the assay on 3T3-L1, the Activity worked out at 100%.

For the molecule `COC(=O)CCCCCNC(=O)[C@]12CCC(C)(C)C[C@H]1C1=CC[C@@H]3[C@@]4(C)CC[C@H](O[C@@H]5O[C@@H](C)[C@@H](O)[C@@H](O)[C@@H]5O)C(C)(C)[C@@H]4CC[C@@]3(C)[C@]1(C)CC2`, in assay [1], the Imax was 1.91%. Still for that read-out and setting: under `COC(=O)CCCCCNC(=O)[C@]12CCC(C)(C)C[C@H]1C1=CC[C@@H]3[C@@]4(C)CC[C@H](O[C@@H]5O[C@H](C(=O)O)[C@@H](O)[C@H](O)[C@H]5O)C(C)(C)[C@@H]4CC[C@@]3(C)[C@]1(C)CC2` stands 11.8%. `CC(=O)N[C@H]1[C@H]([C@H](O)[C@H](O)CO)O[C@](O[C@H]2CC[C@]3(C)[C@H]4CC=C5[C@@H]6CC(C)(C)CC[C@]6(C(=O)NCCCCCC(=O)O)CC[C@@]5(C)[C@]4(C)CC[C@H]3C2(C)C)(C(=O)O)C[C@@H]1O`: in assay [1], the Imax worked out at 69%. The Activity in the assay on 3T3-L1 is 10.31%. For the molecule `CC1(C)CC[C@]2(C(=O)NCCCCCC(=O)O)CC[C@]3(C)C(=CC[C@@H]4[C@@]5(C)CC[C@H](O)C(C)(C)[C@@H]5CC[C@]43C)[C@@H]2C1`, in assay [1], the Imax came to 14.3%. Turning to `C[C@@H]1O[C@@H](O[C@H]2CC[C@]3(C)[C@H]4CC=C5[C@@H]6CC(C)(C)CC[C@]6(C(=O)NCCCCCC(=O)O)CC[C@@]5(C)[C@]4(C)CC[C@H]3C2(C)C)[C@@H](O)[C@H](O)[C@@H]1O`, the Imax in assay [1] worked out at 63.2%. The Activity in the assay on 3T3-L1 turned out to be 59.58%. Regarding `COC(=O)CCCCCNC(=O)[C@]12CCC(C)(C)C[C@H]1C1=CC[C@@H]3[C@@]4(C)CC[C@H](O[C@H]5O[C@H](CO)[C@@H](O)[C@H](O)[C@@H]5O)C(C)(C)[C@@H]4CC[C@@]3(C)[C@]1(C)CC2`, the Imax in assay [1] came to 1.52%. The same measure, in the same setting: under `CC1(C)CC[C@@]23CC[C@]4(C)[C@@](OC2=O)([C@@H]3C1)[C@@H](O)C[C@@H]1[C@@]2(C)CC[C@H](O[C@@H]3O[C@H](CO)[C@@H](O)[C@H](O)[C@H]3O)C(C)(C)[C@@H]2CC[C@]14C` stands 6%.

As for `COC(=O)CCCCCNC(=O)[C@]12CCC(C)(C)C[C@H]1C1=CC[C@@H]3[C@@]4(C)CC[C@H](O[C@H]5O[C@H](C(=O)O)[C@@H](O)[C@H](O)[C@@H]5O)C(C)(C)[C@@H]4CC[C@@]3(C)[C@]1(C)CC2`, in assay [2], the IC50 came out at 1.91 µM. Besides, the Imax in assay [1] turned out to be 98.6%. For the molecule `COC(=O)CCCCCNC(=O)[C@]12CCC(C)(C)C[C@H]1C1=CC[C@@H]3[C@@]4(C)CC[C@H](O[C@@H]5O[C@H](C(=O)OC)[C@@H](O)[C@H](O)[C@H]5O)C(C)(C)[C@@H]4CC[C@@]3(C)[C@]1(C)CC2`, the Imax in assay [1] worked out at 36.7%. Besides, in the assay on 3T3-L1, the Activity is recorded as 28.29%. For `CC1(C)CC[C@]2(C(=O)NCCCCCC(=O)O)CC[C@]3(C)C(=CC[C@@H]4[C@@]5(C)CC[C@H](O[C@H]6O[C@H](CO)[C@@H](O)[C@H](O)[C@@H]6O)C(C)(C)[C@@H]5CC[C@]43C)[C@@H]2C1`, in that order: 57% and 57.55%. With `CC1(C)CC[C@]2(C(=O)NCCCCCC(=O)O)CC[C@]3(C)C(=CC[C@@H]4[C@@]5(C)CC[C@H](O[C@H]6O[C@H](C(=O)O)[C@@H](O)[C@H](O)[C@@H]6O)C(C)(C)[C@@H]5CC[C@]43C)[C@@H]2C1`, in assay [2], the IC50 came out at 16.1 µM. In addition, the Imax in assay [1] came out at 64.8%. For the same molecule, in the assay on 3T3-L1, the Activity came out at 3.91%.

On to `CC1(C)CC[C@@]23CC[C@]4(C)[C@@](OC2=O)([C@@H]3C1)[C@@H](O)C[C@@H]1[C@@]2(C)CC[C@H](O[C@@H]3O[C@H](C(=O)O)[C@@H](O)[C@H](O)[C@H]3O)C(C)(C)[C@@H]2CC[C@]14C`, for which, in assay [1], the Imax was 16.1%. The same measure, in the same setting: under `CC1(C)CC[C@@]23CC[C@]4(C)[C@@](OC2=O)([C@@H]3C1)[C@@H](O)C[C@@H]1[C@@]2(C)CC[C@H](O[C@@H]3O[C@H](CO)[C@@H](O[C@@H]5O[C@H](CO)[C@H](O)[C@H](O)[C@H]5O)[C@H](O)[C@H]3O)C(C)(C)[C@@H]2CC[C@]14C` stands 2.55%; under `CC1(C)CC[C@@]23CC[C@]4(C)[C@@](OC2=O)([C@@H]3C1)[C@@H](O)C[C@@H]1[C@@]2(C)CC[C@H](O[C@H]3O[C@H](CO)[C@@H](O)[C@H](O)[C@@H]3O)C(C)(C)[C@@H]2CC[C@]14C`, 2.9%. As to SODIUM ORTHOVANAD, in assay [3], the Imax is 100%.

`COC(=O)CCCCCNC(=O)[C@]12CCC(C)(C)C[C@H]1C1=CC[C@@H]3[C@@]4(C)CC[C@H](O[C@H]5O[C@H](C(=O)OC)[C@@H](O)[C@H](O)[C@@H]5O)C(C)(C)[C@@H]4CC[C@@]3(C)[C@]1(C)CC2`: in assay [2], the 50% inhibitory concentration (IC50) was determined as 12.2 µM. Moreover, the Imax in assay [1] amounted to 81.9%. Moreover, in the assay with 3T3-L1, the Activity was found to be 39.18%. `COC(=O)CCCCCNC(=O)[C@]12CCC(C)(C)C[C@H]1C1=CC[C@@H]3[C@@]4(C)CC[C@H](O)C(C)(C)[C@@H]4CC[C@@]3(C)[C@]1(C)CC2`: the Imax in assay [1] was 4.89%. On to `CC1(C)CC[C@]2(C(=O)NCCCCCC(=O)O)CC[C@]3(C)C(=CC[C@@H]4[C@@]5(C)CC[C@H](O[C@@H]6O[C@H](C(=O)O)[C@@H](O)[C@H](O)[C@H]6O)C(C)(C)[C@@H]5CC[C@]43C)[C@@H]2C1`, for which the IC50 in assay [2] turned out to be 0.56 µM. The Imax in assay [1] came out at 72%. For the same molecule, in the assay with 3T3-L1, the Activity is listed as 21.52%. Take `C[C@@H]1O[C@@H](O[C@H]2CC[C@]3(C)[C@H]4C[C@H](O)[C@]56OC(=O)[C@@]7(CCC(C)(C)C[C@H]75)CC[C@@]6(C)[C@]4(C)CC[C@H]3C2(C)C)[C@@H](O)[C@H](O)[C@@H]1O`: the Imax in assay [1] was -1.55%. On to `CC1(C)CC[C@]2(C(=O)NCCCCCC(=O)O)CC[C@]3(C)C(=CC[C@@H]4[C@@]5(C)CC[C@H](O[C@@H]6O[C@H](CO)[C@@H](O[C@@H]7O[C@H](CO)[C@H](O)[C@H](O)[C@H]7O)[C@H](O)[C@H]6O)C(C)(C)[C@@H]5CC[C@]43C)[C@@H]2C1`, for which the IC50 in assay [2] is 9.21 µM. In addition, the Imax in assay [1] was found to be 83.7%. For the same molecule, the Activity in the assay with 3T3-L1 was 39.13%. For the molecule `CC1(C)CC[C@@]23CC[C@]4(C)[C@@](OC2=O)([C@@H]3C1)[C@@H](O)C[C@@H]1[C@@]2(C)CC[C@H](O[C@H]3O[C@H](C(=O)O)[C@@H](O)[C@H](O)[C@@H]3O)C(C)(C)[C@@H]2CC[C@]14C`, the Imax in assay [1] worked out at 3.72%. Consider `CC1(C)CC[C@]2(C(=O)NCCCCCC(=O)O)CC[C@]3(C)C(=CC[C@@H]4[C@@]5(C)CC[C@H](O[C@@H]6O[C@H](CO)[C@@H](O)[C@H](O)[C@H]6O)C(C)(C)[C@@H]5CC[C@]43C)[C@@H]2C1`, for which the Imax in assay [1] was found to be 57.6%. The Activity in the assay on 3T3-L1 amounted to 6.11%. As to `COC(=O)CCCCCNC(=O)[C@]12CCC(C)(C)C[C@H]1C1=CC[C@@H]3[C@@]4(C)CC[C@H](O[C@@H]5O[C@H](CO)[C@@H](O[C@@H]6O[C@H](CO)[C@H](O)[C@H](O)[C@H]6O)[C@H](O)[C@H]5O)C(C)(C)[C@@H]4CC[C@@]3(C)[C@]1(C)CC2`, in assay [1], the Imax was 3.87%.

For the molecule `COC(=O)CCCCCNC(=O)[C@]12CCC(C)(C)C[C@H]1C1=CC[C@@H]3[C@@]4(C)CC[C@H](O[C@@H]5O[C@H](CO)[C@@H](O)[C@H](O)[C@H]5O)C(C)(C)[C@@H]4CC[C@@]3(C)[C@]1(C)CC2`, the Imax in assay [1] is 5.82%. As for `COC(=O)CCCCCNC(=O)[C@]12CCC(C)(C)C[C@H]1C1=CC[C@@H]3[C@@]4(C)CC[C@H](O[C@]5(C(=O)OC)C[C@H](O)[C@@H](NC(C)=O)[C@H]([C@H](O)[C@H](O)CO)O5)C(C)(C)[C@@H]4CC[C@@]3(C)[C@]1(C)CC2`, in assay [1], the Imax was found to be 56%. For the same molecule, in the assay with 3T3-L1, the Activity was 9.54%. For `COC(=O)CCCCCNC(=O)[C@]12CCC(C)(C)C[C@H]1C1=CC[C@@H]3[C@@]4(C)CC[C@H](O[C@@]5(C(=O)OC)C[C@H](O)[C@@H](NC(C)=O)[C@H]([C@H](O)[C@H](O)CO)O5)C(C)(C)[C@@H]4CC[C@@]3(C)[C@]1(C)CC2`, in that order: 8.34% and -7.74%.
